A word on the IC50: it is the concentration needed to halve the response being measured. Read a low IC50 as inhibition by little substance. In general, Kd refers to the constant that tells how readily two partners part at equilibrium.

These results are taken from ChEMBL document CHEMBL3124762, “De-novo designed library of benzoylureas as inhibitors of BCL-XL: synthesis, structural and biochemical characterization” (J Med Chem, 2014).

The nature of test [1]: Inhibition of binding of biotinylated mouse BIM BH3-26mer peptide to GST-tagged mouse BCL-Xl delta C25 mutant by AlphaScreen/[…] assay. The method in brief:
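Bead-based AlphaScreen competition: compounds titrated by serial dilution from 150 µM against GST-BCL-XL ΔC25 (0.6 nM final) and biotinylated BIM BH3 26-mer (5.0 nM final). Anti-GST acceptor and streptavidin donor beads at 15 µg/mL each. Protein/acceptor and peptide/donor pairs pre-incubated 30 min. Compound plus protein complex 30 min, then peptide complex 4 h at room temperature. 1% DMSO final. IC50 from at least two separate experiments.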
In general terms: Bead proximity is the source of the signal in Alpha formats.

For test [2], the target named is T1, Bcl-2-like protein 1 (Homo sapiens, UniProt Q07817). Kind of test: Direct binding affinity to Bcl-XL (unknown origin) pre-saturated with 26-mer-wt-Bim assessed as dissociation constant measured for 120 secs by surface plasmon resonance. The method in brief:
(§1)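 Biacore S51 direct binding. GST-BCL-XL captured on an amine-coupled anti-GST antibody surface (about 1200 RU), in phosphate buffer pH 7.4 with 150 mM NaCl, 1 mM EDTA, 0.03% Tween 20 and 5% DMSO. Each cycle, 30 nM wt-BIM 26-mer pre-blocks the groove on the reference spot. Double referencing, 4–6% DMSO solvent correction, 1:1 fit with mass transport; Kd = kd/ka.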

Test [3] concerns the target T1, Bcl-2-like protein 1. Kind of test: Direct binding affinity to free Bcl-XL (unknown origin) assessed as […] measured for 60 secs by surface plasmon resonance. The method in brief:
as §1
In general terms: Surface plasmon resonance follows binding to a sensor surface in real time, without labels.

The target of test [4] is Bcl-2-related protein A1 (Mus musculus) (UniProt Q07440). Kind of test: Inhibition of binding of wild type mBIMBH3 peptide to mouse Bcl-2-related protein A1 by surface plasmon resonance competition experiment.
Bcl-2-related protein A1 (Mus musculus), sequence (Q07440 whole entry, looked up): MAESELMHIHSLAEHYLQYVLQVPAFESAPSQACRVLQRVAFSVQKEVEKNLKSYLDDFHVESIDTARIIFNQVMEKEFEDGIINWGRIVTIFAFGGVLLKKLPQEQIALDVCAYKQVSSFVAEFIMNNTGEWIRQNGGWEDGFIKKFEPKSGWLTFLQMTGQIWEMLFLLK
Test [5] can be described thus: Inhibition of binding of wild type mBIMBH3 peptide to human Bcl-2 delta C22 mutant by surface plasmon resonance competition experiment. The method in brief: (§2)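 Solution competition SPR: recombinant pro-survival protein (10 nM) incubated 2 h with compound (25–0.024 µM) in HEPES 10 mM, 150 mM NaCl, 3.4 mM EDTA, 0.005% Tween 20, pH 7.4. Mixture then injected over CM5 chip bearing immobilized wild-type mBIMBH3 26-mer, with inert mutant mBIMBH3 surface as reference. IC50 is the mean of three independent experiments ± SEM.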

The nature of test [6]: Inhibition of binding of wild type mBIMBH3 peptide to human/mouse chimeric MCL1 by surface plasmon resonance competition experiment. The method in brief:
as §2

A short description of test [7]: Inhibition of binding of wild type mBIMBH3 peptide to human Bcl-XL delta C24 mutant by surface plasmon resonance competition experiment. A digest of the protocol:
as §2

In the next test the target is Bcl-2-like protein 2 (Homo sapiens, UniProt Q92843, A128E/C29S). Put plainly: Inhibition of binding of wild type mBIMBH3 peptide to human Bcl-W delta C29 (C29S/A128E) mutant by surface plasmon resonance competition experiment. The method in brief: as §2
Bcl-2-like protein 2, sequence (Q92843 2-193 C29S/A128E limits assumed): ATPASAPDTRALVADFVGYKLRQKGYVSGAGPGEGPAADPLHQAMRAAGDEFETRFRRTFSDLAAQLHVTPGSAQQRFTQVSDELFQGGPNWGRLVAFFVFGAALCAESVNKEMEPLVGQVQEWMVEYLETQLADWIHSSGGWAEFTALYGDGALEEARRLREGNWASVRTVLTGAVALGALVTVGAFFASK

T1 sequence (Q07817 whole entry): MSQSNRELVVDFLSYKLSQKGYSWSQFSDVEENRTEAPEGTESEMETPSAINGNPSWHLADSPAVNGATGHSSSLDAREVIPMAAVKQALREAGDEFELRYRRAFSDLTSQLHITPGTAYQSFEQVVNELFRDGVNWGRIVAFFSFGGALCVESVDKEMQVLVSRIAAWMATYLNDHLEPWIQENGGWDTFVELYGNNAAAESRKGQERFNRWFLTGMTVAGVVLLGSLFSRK

In turn, `CCCN(C(=O)N[C@@H](Cc1ccc2ccccc2c1)C(=O)O)C(=O)c1cccc(-c2ccccc2)c1` had an IC50 in test [1] above 150 µM.
On the same count and under the same terms, the result for `CCCN(C(=O)N[C@@H](CSCc1ccccc1)C(=O)O)C(=O)c1cccc(Cc2ccccc2)c1` reads above 150 µM; that for `CCCN(C(=O)N[C@@H](CSCC(C)C)C(=O)O)C(=O)c1cccc(C#Cc2cccnc2)c1`, above 150 µM.
On the same count and under the same terms, then `CCCN(C(=O)N[C@@H](CSCc1ccccc1)C(=O)O)C(=O)c1cccc(-c2ccc(Cl)c(Cl)c2)c1`, with 78 µM; and `CCCN(C(=O)N[C@@H](Cc1c[nH]c2ccccc12)C(=O)O)C(=O)c1cccc(-c2ccccc2)c1`, with 108 µM; and `CCCN(C(=O)N[C@@H](CSCC(C)C)C(=O)O)C(=O)c1cccc(C#Cc2ccc(F)cc2)c1`, with 9 µM.
Consider `CCCN(C(=O)N[C@@H](CSCc1ccccc1)C(=O)O)C(=O)c1cccc(-c2ccc3ccccc3c2)c1`, for which the IC50 in test [1] stood at 63 µM.
Still for that read-out and setting: then `CCCN(C(=O)N[C@@H](CSCCc1ccccc1)C(=O)O)C(=O)c1cccc(C#Cc2ccccc2)c1`, with 21 µM; and `CCCN(C(=O)N[C@@H](CSCCCc1ccccc1)C(=O)O)C(=O)c1cccc(C#Cc2ccccc2)c1`, with 73 µM; and `CCCN(C(=O)N[C@@H](CSCC(C)C)C(=O)O)C(=O)c1cccc(C#Cc2ccc(Oc3ccccc3)cc2)c1`, with above 150 µM.
Still for that read-out and setting: then `CCCN(C(=O)N[C@@H](CSCc1ccccc1)C(=O)O)C(=O)c1cccc(-c2ccc(OC)cc2)c1`, with above 150 µM; and `CCCN(C(=O)N[C@@H](CSCC(C)C)C(=O)O)C(=O)c1cccc(C#Cc2cccc(F)c2)c1`, with 69 µM; and `CCCN(C(=O)N[C@@H](CCc1ccccc1)C(=O)O)C(=O)c1cccc(-c2ccccc2)c1`, with above 150 µM.
`CCCN(C(=O)N[C@@H](CC(C)C)C(=O)O)C(=O)c1cccc(-c2ccccc2)c1` registered an IC50 in test [1] above 150 µM.
Still for that read-out and setting: then `CCCN(C(=O)N[C@@H](CSC(C)C)C(=O)O)C(=O)c1cccc(C#Cc2ccccc2)c1`, with 33 µM; and `CCCN(C(=O)N[C@@H](Cc1ccccc1)C(=O)O)C(=O)c1cccc(-c2ccccc2)c1`, with above 150 µM.
Regarding `CCCN(C(=O)N[C@@H](CSCc1ccc(Br)cc1)C(=O)O)C(=O)c1cccc(C#Cc2ccc(F)cc2F)c1`, the Kd at Bcl-2-like protein 1 [2] is 4 µM; at Bcl-2-like protein 1 [3] it was 6.9 µM. The same compound gave an IC50 in test [1] of 13 µM.
Turning to `CCCN(C(=O)N[C@@H](CSCc1ccccc1)C(=O)O)C(=O)c1cccc(-c2ccc(F)cc2)c1`, the IC50 in test [1] was 125 µM.
As for `CCCN(C(=O)N[C@@H](CSCc1ccccc1)C(=O)OC)C(=O)c1cccc(-c2ccccc2)c1`, in test [1], the IC50 is above 150 µM.
The same measure, in the same setting: the result for `CCCCN(C(=O)N[C@@H](CSCc1ccccc1)C(=O)O)C(=O)c1cccc(-c2ccccc2)c1` reads 138 µM.
In the case of `CCCN(C(=O)N[C@@H](CSCC(C)C)C(=O)O)C(=O)c1cccc(C#Cc2ccc(F)cc2F)c1`, the IC50 is above 25 µM in test [4]; above 25 µM in test [5]; above 25 µM in test [6]; 22 µM in test [1]; 4.4 µM in test [7]; above 25 µM at Bcl-2-like protein 2. Besides, the Kd on Bcl-2-like protein 1 [2] is 2.1 µM; at Bcl-2-like protein 1 [3], 4.9 µM.
The compound `O=C(O)[C@H](CSCc1ccccc1)NC(=O)N(Cc1ccccc1)C(=O)c1cccc(-c2ccccc2)c1` yielded an IC50 in test [1] above 150 µM.
For the compound `CCCN(C(=O)N[C@@H](Cc1ccc(O)cc1)C(=O)O)C(=O)c1cccc(-c2ccccc2)c1`, the IC50 in test [1] was above 150 µM.
Still for that read-out and setting: then `CCCSC[C@H](NC(=O)N(CCC)C(=O)c1cccc(C#Cc2ccccc2)c1)C(=O)O`, with 21 µM; and `CCCN(C(=O)N[C@@H](CSCC(C)C)C(=O)O)C(=O)c1cccc(C#Cc2ccccc2C)c1`, with 57 µM.
`CCCN(C(=O)N[C@@H](CSCc1ccccc1)C(=O)O)C(=O)c1cccc(-c2cccc3ccccc23)c1` came in with an IC50 in test [1] of 62 µM.
Still for that read-out and setting: then `CCCN(C(=O)N[C@@H](CSCC(C)C)C(=O)O)C(=O)c1cccc(C#Cc2cccc(C)c2)c1`, with 51 µM.
Same read-out and setting: the result for `CCCN(C(=O)N[C@@H](CSCc1ccccc1-c1ccccc1)C(=O)O)C(=O)c1cccc(C#Cc2ccccc2)c1` reads 146 µM.
Same read-out and setting: then `CCCN(C(=O)N[C@@H](CSCC(C)C)C(=O)O)C(=O)c1cccc(C#Cc2ccccc2F)c1`, with 39 µM; and `CCCN(C(=O)NCCSCc1ccccc1)C(=O)c1cccc(-c2ccccc2)c1`, with above 150 µM; and `CCCN(C(=O)NC)C(=O)c1cccc(-c2ccccc2)c1`, with above 150 µM.
Turning to `CC(C)N(C(=O)N[C@@H](CSCc1ccccc1)C(=O)O)C(=O)c1cccc(-c2ccccc2)c1`, the IC50 in test [1] is above 150 µM.
As to `O=C(NS(=O)(=O)c1ccc(NCCSc2ccccc2)c([N+](=O)[O-])c1)c1ccc(-c2ccc(F)cc2)cc1`, the IC50 in test [4] is 14.2 µM; in test [5], 14.7 µM; in test [6], 22 µM; in test [7], 0.196 µM; on Bcl-2-like protein 2, above 25 µM.
The compound `CCCN(C(=O)N[C@@H](CSCC(C)C)C(=O)O)C(=O)c1cccc(C#Cc2ccc(C(C)(C)C)cc2)c1` had an IC50 in test [1] above 150 µM.
The same measure, in the same setting: then `CCCN(C(=O)N[C@@H](CSCC(C)C)C(=O)O)C(=O)c1cccc(C#Cc2ccccc2)c1`, with 15 µM; and `CCCN(C(=O)N[C@@H](CSCC(C)C)C(=O)O)C(=O)c1cccc(C#Cc2ccc(C)cc2)c1`, with 50 µM; and `CCC(C)N(C(=O)N[C@@H](CSCc1ccccc1)C(=O)O)C(=O)c1cccc(-c2ccccc2)c1` (some centres undefined), with above 150 µM.
Still for that read-out and setting: then `CCCN(C(=O)N[C@@H](CSc1ccccc1)C(=O)O)C(=O)c1cccc(C#Cc2ccccc2)c1`, with 25 µM; and `CCCN(C(=O)N[C@@H](CSCc1ccccc1)C(=O)O)C(=O)c1cccc(C#Cc2ccccc2)c1`, with 35 µM.
Consider `CCCN(C(=O)N[C@@H](CSCc1ccccc1)C(N)=O)C(=O)c1cccc(-c2ccccc2)c1`, for which the IC50 in test [1] was above 150 µM.
In the case of `CCN(C(=O)N[C@@H](CSCc1ccccc1)C(=O)O)C(=O)c1cccc(-c2ccccc2)c1`, in test [1], the IC50 came to 128 µM.
In test [1], `Cc1ccc(CN(C(=O)N[C@@H](CSCc2ccccc2)C(=O)O)C(=O)c2cccc(-c3ccccc3)c2)cc1` had an IC50 above 150 µM.
The same measure, in the same setting: the result for `CCCN(C(=O)N[C@@H](CSCC(C)C)C(=O)O)C(=O)c1cccc(C#Cc2ccncc2)c1` reads above 150 µM; that for `CCCN(C(=O)N[C@@H](CSCC1CCCCC1)C(=O)O)C(=O)c1cccc(C#Cc2ccccc2)c1`, 42 µM; that for `CCCN(C(=O)N[C@@H](CSCc1ccccc1)C(=O)O)C(=O)c1cccc(-c2ccccc2)c1`, 109 µM.
In test [1], `CCCN(C(=O)N[C@@H](CSCc1ccccc1)C(=O)O)C(=O)c1cccc(CCc2ccccc2)c1` registered an IC50 of 55 µM.
Same read-out and setting: then `CCCN(C(=O)N[C@@H](CSCc1ccccc1)C(=O)O)C(=O)c1cccc(/C=C/c2ccccc2)c1`, with 141 µM; and `CCCN(C(=O)N[C@@H](CSCc1ccccc1)C(=O)O)C(=O)c1cccc(-c2ccc(Cl)cc2)c1`, with 86 µM; and `CCCN(C(=O)N[C@@H](CSCc1ccc(OC)cc1)C(=O)O)C(=O)c1cccc(C#Cc2ccccc2)c1`, with 21 µM.
Still for that read-out and setting: the result for `CCCN(C(=O)N[C@@H](CSCc1ccccc1)C(=O)O)C(=O)c1cccc(-c2ccccc2Cl)c1` reads 102 µM.
In test [1], `CCCN(C(=O)N[C@@H](CSCc1ccccc1)C(=O)O)C(=O)c1cccc(-c2ccc(C)cc2)c1` displayed an IC50 of 77 µM.
